Experimental data published in ChEMBL document CHEMBL1268908, “Design, synthesis, radiolabeling, and in vivo evaluation of carbon-11 labeled N-[2-[4-(3-cyanopyridin-2-yl)piperazin-1-yl]ethyl]-3-methoxybenzamide, a potential positron emission tomography tracer for the dopamine D(4) receptors” (J Med Chem, 2010).

What was measured:
[1] = Biodistribution in rhesus monkey retina at 150.3 MBq, iv after 87.5 mins; assay type: ADME, organism-based, Macaca mulatta; settings: in vivo
Striatum [2] = assay: Biodistribution in rhesus monkey striatum at 150.3 MBq, iv after 2.25 mins; assay type: ADME, organism-based, Macaca mulatta; settings: in vivo, 135 s
Hippocampus [3] = assay: Biodistribution in rhesus monkey hippocampus at 150.3 MBq, iv after 2.25 mins; assay type: ADME, organism-based, Macaca mulatta; settings: in vivo, 135 s
Method in brief: (§1)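 Single male rhesus monkey anesthetized with ketamine 10 mg/kg im, head fixed. Attenuation correction by 20 min 68Ge-68Ga transmission scan. [11C]-tracer in saline (pH 7.4) given iv, specific radioactivity 2.9 TBq/μmol at injection. Dynamic 3D PET emission scan over 90 min in frames of 0.5 to 5 min. MRI T1 images used to define VOIs. Uptake expressed as […].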

[4] = Biodistribution in rhesus monkey occipital lobe at 150.3 MBq, iv after 29 mins; assay type: ADME, organism-based, Macaca mulatta; settings: in vivo
Method in brief: (§2)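 Male rhesus monkey under ketamine 10 mg/kg im, head fixed; 20 min 68Ge-68Ga transmission scan, then 90 min dynamic 3D PET (6×0.5, 7×1, 20×2, 8×5 min frames) after iv [11C]-labelled tracer in saline, specific radioactivity about 2.9 TBq/μmol at injection. Regions defined on T1-weighted MRI; uptake expressed as % injected dose per mL.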

Striatum [5] = assay: Biodistribution in rhesus monkey striatum at 150.3 MBq, iv after 17 mins; settings: in vivo
[6] = Biodistribution in rhesus monkey entorhinal cortex at 150.3 MBq, iv after 4.5 mins; assay type: ADME, organism-based, Macaca mulatta; settings: in vivo, 0.075 h; method in brief: as §1
[7] = Biodistribution in rhesus monkey cerebellum at 150.3 MBq, iv after 41 mins; assay type: ADME, organism-based, Macaca mulatta; settings: in vivo
Method in brief: (§3)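 Male rhesus monkey under ketamine (10 mg/kg im) with head fixation. After a 20 min 68Ge-68Ga transmission scan, the [11C]-labelled tracer in saline (pH 7.4) was injected iv, at 2.9 TBq/μmol specific radioactivity at injection. A dynamic 3D PET scan followed over 90 min (6×0.5, 7×1, 20×2, 8×5 min frames). Regions were defined on T1-weighted 1.5 T MRI, and uptake is given as %ID/mL.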

[8] = Biodistribution in rhesus monkey retina at 150.3 MBq, iv after 2.25 mins; assay type: ADME, organism-based, Macaca mulatta; settings: in vivo, 135 s
Striatum [9] = assay: Biodistribution in rhesus monkey striatum at 150.3 MBq, iv after 49 mins; assay type: ADME, organism-based, Macaca mulatta; settings: in vivo
Hippocampus [10] = assay: Biodistribution in rhesus monkey hippocampus at 150.3 MBq, iv after 57.5 mins; assay type: ADME, organism-based, Macaca mulatta; settings: in vivo; method in brief: as §2
Striatum [11] = assay: Biodistribution in rhesus monkey striatum at 150.3 MBq, iv after 62.5 mins; assay type: ADME, organism-based, Macaca mulatta; settings: in vivo
Striatum [12] = assay: Biodistribution in rhesus monkey striatum at 150.3 MBq, iv after 1.25 mins; assay type: ADME, organism-based, Macaca mulatta; settings: in vivo, 75 s
[13] = Biodistribution in rhesus monkey retina at 150.3 MBq, iv after 15 mins; assay type: ADME, organism-based, Macaca mulatta; settings: in vivo, 0.25 h
[14] = Biodistribution in rhesus monkey retina at 150.3 MBq, iv after 35 mins; assay type: ADME, organism-based, Macaca mulatta; settings: in vivo
[15] = Biodistribution in rhesus monkey cerebellum at 150.3 MBq, iv after 49 mins; assay type: ADME, organism-based, Macaca mulatta; settings: in vivo; method in brief: as §3
Hippocampus [16] = assay: Biodistribution in rhesus monkey hippocampus at 150.3 MBq, iv after 21 mins; assay type: ADME, organism-based, Macaca mulatta; settings: in vivo, 0.35 h; method in brief: as §1
Striatum [17] = assay: Biodistribution in rhesus monkey striatum at 150.3 MBq, iv after 21 mins; assay type: ADME, organism-based, Macaca mulatta; settings: in vivo, 0.35 h
[18] = Biodistribution in rhesus monkey cerebellum at 150.3 MBq, iv after 4.5 mins; assay type: ADME, organism-based, Macaca mulatta; settings: in vivo, 0.075 h; method in brief: as §3
Striatum [19] = assay: Biodistribution in rhesus monkey striatum at 150.3 MBq, iv after 52.5 mins; assay type: ADME, organism-based, Macaca mulatta; settings: in vivo, 0.875 h
[20] = Biodistribution in rhesus monkey occipital lobe at 150.3 MBq, iv after 37 mins; assay type: ADME, organism-based, Macaca mulatta; settings: in vivo; method in brief: as §2
[21] = Biodistribution in rhesus monkey cerebellum at 150.3 MBq, iv after 37 mins; assay type: ADME, organism-based, Macaca mulatta; settings: in vivo; method in brief: as §3
[22] = Biodistribution in rhesus monkey retina at 150.3 MBq, iv after 37 mins; assay type: ADME, organism-based, Macaca mulatta; settings: in vivo
[23] = Biodistribution in rhesus monkey entorhinal cortex at 150.3 MBq, iv after 27 mins; assay type: ADME, organism-based, Macaca mulatta; settings: in vivo, 0.45 h; method in brief: as §1
Striatum [24] = assay: Biodistribution in rhesus monkey striatum at 150.3 MBq, iv after 7.5 mins; assay type: ADME, organism-based, Macaca mulatta; settings: in vivo, 0.125 h
Hippocampus [25] = assay: Biodistribution in rhesus monkey hippocampus at 150.3 MBq, iv after 72.5 mins; assay type: ADME, organism-based, Macaca mulatta; settings: in vivo; method in brief: as §2
[26] = Biodistribution in rhesus monkey entorhinal cortex at 150.3 MBq, iv after 49 mins; assay type: ADME, organism-based, Macaca mulatta; settings: in vivo; method in brief: as §1
[27] = Biodistribution in rhesus monkey entorhinal cortex at 150.3 MBq, iv after 52.5 mins; assay type: ADME, organism-based, Macaca mulatta; settings: in vivo, 0.875 h; method in brief: as §1
[28] = Biodistribution in rhesus monkey retina at 150.3 MBq, iv after 33 mins; assay type: ADME, organism-based, Macaca mulatta; settings: in vivo, 0.55 h
Hippocampus [29] = assay: Biodistribution in rhesus monkey hippocampus at 150.3 MBq, iv after 82.5 mins; assay type: ADME, organism-based, Macaca mulatta; settings: in vivo, 1.375 h; method in brief: as §2
Hippocampus [30] = assay: Biodistribution in rhesus monkey hippocampus at 150.3 MBq, iv after 41 mins; assay type: ADME, organism-based, Macaca mulatta; settings: in vivo; method in brief: as §2
[31] = Biodistribution in rhesus monkey cerebellum at 150.3 MBq, iv after 77.5 mins; assay type: ADME, organism-based, Macaca mulatta; settings: in vivo; method in brief: as §3
[32] = Biodistribution in rhesus monkey occipital lobe at 150.3 MBq, iv after 82.5 mins; assay type: ADME, organism-based, Macaca mulatta; settings: in vivo, 1.375 h
[33] = Biodistribution in rhesus monkey cerebellum at 150.3 MBq, iv after 17 mins; settings: in vivo

[11CH3]Oc1cccc(C(=O)NCCN2CCN(c3ncccc3C#N)CC2)c1
Drug uptake [1]: 52.04 kBq/ml | Drug uptake (Striatum [2]): 51.53 kBq/ml | Drug uptake (Hippocampus [3]): 50.51 kBq/ml | Drug uptake [4]: 13.8 kBq/ml | Drug uptake (Striatum [5]): 20.6138 kBq/ml | Drug uptake [6]: 33.7 kBq/ml | Drug uptake [7]: 10.86 kBq/ml | Drug uptake [8]: 36.9 kBq/ml | Drug uptake (Striatum [9]): 10.09 kBq/ml | Drug uptake (Hippocampus [10]): 7.745 kBq/ml | Drug uptake (Striatum [11]): 9.547 kBq/ml | Drug uptake (Striatum [12]): 60.2 kBq/ml | Drug uptake [13]: 50.94 kBq/ml | Drug uptake [14]: 57.58 kBq/ml | Drug uptake [15]: 10.45 kBq/ml | Drug uptake (Hippocampus [16]): 17.71 kBq/ml | Drug uptake (Striatum [17]): 18.62 kBq/ml | Drug uptake [18]: 34.76 kBq/ml | Drug uptake (Striatum [19]): 10.06 kBq/ml | Drug uptake [20]: 11.24 kBq/ml | Drug uptake [21]: 11.56 kBq/ml | Drug uptake [22]: 57.39 kBq/ml | Drug uptake [23]: 14.48 kBq/ml | Drug uptake (Striatum [24]): 34.7 kBq/ml | Drug uptake (Hippocampus [25]): 8.523 kBq/ml | Drug uptake [26]: 9.688 kBq/ml | Drug uptake [27]: 9.01 kBq/ml | Drug uptake [28]: 57.47 kBq/ml | Drug uptake (Hippocampus [29]): 8.042 kBq/ml | Drug uptake (Hippocampus [30]): 11.5929 kBq/ml | Drug uptake [31]: 8.009 kBq/ml | Drug uptake [32]: 8.356 kBq/ml | Drug uptake [33]: 18.41 kBq/ml
